Measurements reported in ChEMBL document CHEMBL4229344 (Eur J Med Chem, 2018).
The source made the active and inactive calls. No cut-off for these calls is given here.

Tests used:
[1] = biological target: Phosphatidylinositol 4,5-bisphosphate 3-kinase catalytic subunit alpha isoform (Homo sapiens) (UniProt P42336); test: Binding affinity to wild-type human partial length PIK3CA (R108 to N1068 residues) expressed in mammalian expression system assessed as residual binding level at 1 uM by Kinomescan method relative to control
[2] = tested on: EOL1; test: Antitumor activity against human EOL-1 cells engrafted in ip dosed NOD-SCID mouse assessed as increase in mouse survival administered 3 weeks post cell inoculation; format: functional, organism-based
Outline: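 Daily i.p. dosing started 3 weeks after inoculation at 7.5, 15 or 30 mg/kg/day. Mice monitored daily and euthanized when moribund or at hind-limb paralysis. Bone marrow cells, after red-cell lysis, stained with PE anti-HLA-ABC and counted by flow cytometry.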

[3] = biological target: STE20-like serine/threonine-protein kinase (Homo sapiens) (UniProt Q9H2G2); test: Binding affinity to wild-type human partial length SLK (S14 to A307 residues) expressed in bacterial expression system assessed as residual binding level at 1 uM by Kinomescan method relative to control
[4] = biological target: Serine/threonine-protein kinase Nek4 (Homo sapiens) (UniProt P51957); test: Binding affinity to wild-type human full length NEK4 (M1 to F841 residues) expressed in mammalian expression system assessed as residual binding level at 1 uM by Kinomescan method relative to control
Outline: (§1)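 Single-concentration KINOMEscan (DiscoverX) binding screen at 1 μM against a panel of 468 purified kinases and mutants. The read-out is binding relative to control.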

[5] = biological target: Serine/threonine-protein kinase MRCK alpha (Homo sapiens) (UniProt Q5VT25); test: Binding affinity to wild-type human partial length MRCKA (L57 to V418 residues) expressed in bacterial expression system assessed as residual binding level at 1 uM by Kinomescan method relative to control
Outline: (§2)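 Kinome-wide competition binding screen against a panel of 468 purified kinases/mutants, with the test compound at a single concentration of 1 μM. Read-out is the relative binding activity of each kinase in the presence of compound.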

[6] = tested on: EOL1; test: Antitumor activity against human EOL-1 cells xenografted in nu/nu mouse assessed as induction of apoptosis at 25 to 100 mg/kg/day, ip by DAB staining-based TUNEL assay; format: functional, organism-based
Outline: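 Female nu/nu mice (6 weeks) given subcutaneous right-flank injection of 5 million EOL-1 cells in PBS/Matrigel 1:1. At 200–400 mm3 tumors, randomized to groups of 6 and dosed daily i.p. for 14 days at 25, 50 or 100 mg/kg/d in 0.5% methylcellulose/0.4% Tween80. Tumor volume = W²×L/2, measured daily.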

[7] = biological target: Aurora kinase C (Homo sapiens) (UniProt Q9UQB9); test: Binding affinity to wild-type human full length AURKC (M1 to S275 residues) expressed in bacterial expression system assessed as residual binding level at 1 uM by Kinomescan method relative to control
Outline: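 Single-concentration (1 μM) competition-binding screen run by KINOMEscan against a panel of 468 purified kinases and mutants. The read-out is the relative binding activity of the test compound to each kinase.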

[8] = biological target: Cyclin-dependent kinase-like 5 (Homo sapiens) (UniProt O76039); test: Binding affinity to wild-type human partial length CDKL5 (M1 to S337 residues) expressed in mammalian expression system assessed as residual binding level at 1 uM by Kinomescan method relative to control
[9] = tested on: Epidermal growth factor receptor (Homo sapiens), P00533 [G719C]; test: Binding affinity to human partial length EGFR G719C mutant (R669 to V1011 residues) expressed in bacterial expression system assessed as residual binding level at 1 uM by Kinomescan method relative to control
Outline: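 Kinome-wide single-concentration binding screen (KINOMEscan) at 1 μM against a panel of 468 purified kinases and mutants. Read-out is relative binding of each kinase compared with control. Selectivity across the panel was summarised as an S(10) score.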

[10] = biological target: Cyclin-G-associated kinase (Homo sapiens) (UniProt O14976); test: Binding affinity to wild-type human partial length GAK (G13 to Y338 residues) expressed in bacterial expression system assessed as residual binding level at 1 uM by Kinomescan method relative to control; outline: as §2
[11] = biological target: Rho-associated protein kinase 2 (Homo sapiens) (UniProt O75116); test: Binding affinity to wild-type human partial length ROCK2 (M1 to T431 residues) expressed in mammalian expression system assessed as residual binding level at 1 uM by Kinomescan method relative to control
[12] = biological target: Vascular endothelial growth factor receptor 3 (Homo sapiens) (UniProt P35916); test: Binding affinity to wild-type human partial length FLT4 (E821 to E1196 residues) expressed in bacterial expression system assessed as residual binding level at 1 uM by Kinomescan method relative to control
[13] = biological target: Serine/threonine-protein kinase D1 (Homo sapiens) (UniProt Q15139); test: Binding affinity to wild-type human partial length PRKD1 (G551 to E870 residues) expressed in bacterial expression system assessed as residual binding level at 1 uM by Kinomescan method relative to control
Outline: (§3)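 KINOMEscan competition binding against a panel of 468 purified kinases/mutants, compound tested at 1 μM; readout is relative binding activity versus control.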

[14] = biological target: TRAF2 and NCK-interacting protein kinase (Homo sapiens) (UniProt Q9UKE5); test: Binding affinity to wild-type human partial length TNIK (D4 to K311 residues) expressed in bacterial expression system assessed as residual binding level at 1 uM by Kinomescan method relative to control; outline: as §3
[15] = biological target: MAP kinase-interacting serine/threonine-protein kinase 2 (Homo sapiens) (UniProt Q9HBH9); test: Binding affinity to wild-type human partial length MKNK2 (G63 to S388 residues) expressed in mammalian expression system assessed as residual binding level at 1 uM by Kinomescan method relative to control
[16] = biological target: Protein kinase C theta type (Homo sapiens) (UniProt Q04759); test: Binding affinity to wild-type human partial length PRKCQ (L350 to S706 residues) expressed in bacterial expression system assessed as residual binding level at 1 uM by Kinomescan method relative to control; outline: as §3
[17] = biological target: Mitogen-activated protein kinase 13 (Homo sapiens) (UniProt O15264); test: Binding affinity to wild-type human full length p38-delta (M1 to L365 residues) expressed in bacterial expression system assessed as residual binding level at 1 uM by Kinomescan method relative to control
Outline: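 KINOMEscan competition binding against 468 purified kinases/mutants, test compound at 1 µM; residual binding relative to control.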

[18] = biological target: Serine/threonine-protein kinase Nek7 (Homo sapiens) (UniProt Q8TDX7); test: Binding affinity to wild-type human full length NEK7 (M1 to S302 residues) expressed in bacterial expression system assessed as residual binding level at 1 uM by Kinomescan method relative to control; outline: as §1
[19] = biological target: Serine/threonine-protein kinase SIK1 (Homo sapiens) (UniProt P57059); test: Binding affinity to wild-type human partial length SIK (M1 to Y304 residues) expressed in bacterial expression system assessed as residual binding level at 1 uM by Kinomescan method relative to control
Serine/threonine-protein kinase SIK1 (Homo sapiens), sequence (P57059 whole entry, the tested form may be a part): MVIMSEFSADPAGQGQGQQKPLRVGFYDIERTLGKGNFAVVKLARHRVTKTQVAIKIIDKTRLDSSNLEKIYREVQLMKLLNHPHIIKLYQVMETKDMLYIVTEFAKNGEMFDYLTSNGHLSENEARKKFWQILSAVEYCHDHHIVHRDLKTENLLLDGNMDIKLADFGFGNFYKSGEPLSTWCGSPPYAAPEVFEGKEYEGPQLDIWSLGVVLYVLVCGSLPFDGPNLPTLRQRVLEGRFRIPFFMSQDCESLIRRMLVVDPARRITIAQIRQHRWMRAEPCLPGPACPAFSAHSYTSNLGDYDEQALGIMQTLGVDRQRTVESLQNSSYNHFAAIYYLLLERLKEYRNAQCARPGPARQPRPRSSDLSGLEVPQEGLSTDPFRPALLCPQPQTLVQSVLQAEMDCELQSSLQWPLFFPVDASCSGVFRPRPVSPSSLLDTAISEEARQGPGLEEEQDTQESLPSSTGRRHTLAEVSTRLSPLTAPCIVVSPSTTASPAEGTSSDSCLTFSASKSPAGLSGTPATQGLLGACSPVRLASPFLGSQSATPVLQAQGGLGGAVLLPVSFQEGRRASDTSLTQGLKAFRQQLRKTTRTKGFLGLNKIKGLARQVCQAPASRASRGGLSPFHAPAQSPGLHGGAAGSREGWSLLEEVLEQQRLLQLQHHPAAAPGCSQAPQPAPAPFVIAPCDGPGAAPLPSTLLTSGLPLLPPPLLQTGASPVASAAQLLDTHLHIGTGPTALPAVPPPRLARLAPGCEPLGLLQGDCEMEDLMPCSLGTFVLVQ

Cyclin-dependent kinase-like 5 (Homo sapiens), sequence (O76039 whole entry, the tested form may be a part): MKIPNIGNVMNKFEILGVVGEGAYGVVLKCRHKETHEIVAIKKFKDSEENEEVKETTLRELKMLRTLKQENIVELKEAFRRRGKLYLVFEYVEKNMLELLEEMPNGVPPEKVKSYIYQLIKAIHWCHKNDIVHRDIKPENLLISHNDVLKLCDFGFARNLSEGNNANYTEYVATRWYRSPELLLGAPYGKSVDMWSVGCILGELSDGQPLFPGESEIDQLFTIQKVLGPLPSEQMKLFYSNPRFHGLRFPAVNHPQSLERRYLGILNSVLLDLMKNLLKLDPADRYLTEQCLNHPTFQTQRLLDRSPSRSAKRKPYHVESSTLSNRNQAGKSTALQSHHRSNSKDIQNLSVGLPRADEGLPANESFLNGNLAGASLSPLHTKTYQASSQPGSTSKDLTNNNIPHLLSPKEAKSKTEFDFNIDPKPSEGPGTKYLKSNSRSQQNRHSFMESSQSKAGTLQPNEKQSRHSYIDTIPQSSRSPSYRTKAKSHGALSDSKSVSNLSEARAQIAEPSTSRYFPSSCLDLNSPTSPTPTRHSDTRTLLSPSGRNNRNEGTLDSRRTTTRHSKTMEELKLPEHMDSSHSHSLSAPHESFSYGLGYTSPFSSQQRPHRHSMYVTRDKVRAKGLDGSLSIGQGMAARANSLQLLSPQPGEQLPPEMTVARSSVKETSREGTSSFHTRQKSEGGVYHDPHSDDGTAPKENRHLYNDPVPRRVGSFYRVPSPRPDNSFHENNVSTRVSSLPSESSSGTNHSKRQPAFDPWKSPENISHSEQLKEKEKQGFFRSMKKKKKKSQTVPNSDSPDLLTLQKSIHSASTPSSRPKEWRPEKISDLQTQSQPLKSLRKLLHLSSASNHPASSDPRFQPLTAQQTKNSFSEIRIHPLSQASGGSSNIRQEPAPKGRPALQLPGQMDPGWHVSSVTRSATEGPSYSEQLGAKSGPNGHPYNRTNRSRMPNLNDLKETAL
Serine/threonine-protein kinase Nek4 (Homo sapiens), sequence (P51957 whole entry, looked up, the tested form may be a part): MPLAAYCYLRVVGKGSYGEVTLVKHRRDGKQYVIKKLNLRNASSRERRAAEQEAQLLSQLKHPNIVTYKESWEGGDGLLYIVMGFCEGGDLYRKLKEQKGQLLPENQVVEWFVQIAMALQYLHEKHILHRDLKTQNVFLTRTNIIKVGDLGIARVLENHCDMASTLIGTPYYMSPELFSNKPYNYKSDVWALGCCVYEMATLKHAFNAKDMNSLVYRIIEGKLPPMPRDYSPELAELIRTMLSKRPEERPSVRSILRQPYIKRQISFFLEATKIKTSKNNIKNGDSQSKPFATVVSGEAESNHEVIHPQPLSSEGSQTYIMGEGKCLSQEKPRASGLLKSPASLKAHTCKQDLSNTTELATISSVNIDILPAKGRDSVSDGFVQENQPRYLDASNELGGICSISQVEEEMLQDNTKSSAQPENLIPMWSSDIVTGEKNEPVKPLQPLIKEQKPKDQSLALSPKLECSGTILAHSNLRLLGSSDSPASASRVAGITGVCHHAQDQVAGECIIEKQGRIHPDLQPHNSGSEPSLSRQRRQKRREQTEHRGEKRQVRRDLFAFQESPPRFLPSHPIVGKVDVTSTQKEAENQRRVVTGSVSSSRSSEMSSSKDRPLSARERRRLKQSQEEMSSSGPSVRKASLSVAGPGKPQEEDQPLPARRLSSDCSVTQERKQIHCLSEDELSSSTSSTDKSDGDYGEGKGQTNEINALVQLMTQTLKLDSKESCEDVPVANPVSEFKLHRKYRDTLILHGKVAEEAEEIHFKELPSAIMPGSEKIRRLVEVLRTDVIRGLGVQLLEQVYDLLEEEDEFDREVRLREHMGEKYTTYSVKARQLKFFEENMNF
MAP kinase-interacting serine/threonine-protein kinase 2 (Homo sapiens), sequence (Q9HBH9 whole entry, looked up, the tested form may be a part): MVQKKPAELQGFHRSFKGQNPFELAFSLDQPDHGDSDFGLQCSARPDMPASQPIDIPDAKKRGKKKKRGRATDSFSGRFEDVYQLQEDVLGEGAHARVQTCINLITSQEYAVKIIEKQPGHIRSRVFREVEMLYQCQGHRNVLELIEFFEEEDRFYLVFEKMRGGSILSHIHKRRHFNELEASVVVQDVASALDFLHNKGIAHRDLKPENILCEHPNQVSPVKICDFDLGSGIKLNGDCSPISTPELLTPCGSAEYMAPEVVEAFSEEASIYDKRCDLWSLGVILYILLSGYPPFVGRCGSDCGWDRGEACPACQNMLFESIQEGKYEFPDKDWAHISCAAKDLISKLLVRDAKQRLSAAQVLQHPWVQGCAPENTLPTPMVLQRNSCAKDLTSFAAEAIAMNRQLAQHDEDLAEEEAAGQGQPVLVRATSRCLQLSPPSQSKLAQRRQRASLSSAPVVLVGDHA
Rho-associated protein kinase 2 (Homo sapiens), sequence (O75116 whole entry, looked up, the tested form may be a part): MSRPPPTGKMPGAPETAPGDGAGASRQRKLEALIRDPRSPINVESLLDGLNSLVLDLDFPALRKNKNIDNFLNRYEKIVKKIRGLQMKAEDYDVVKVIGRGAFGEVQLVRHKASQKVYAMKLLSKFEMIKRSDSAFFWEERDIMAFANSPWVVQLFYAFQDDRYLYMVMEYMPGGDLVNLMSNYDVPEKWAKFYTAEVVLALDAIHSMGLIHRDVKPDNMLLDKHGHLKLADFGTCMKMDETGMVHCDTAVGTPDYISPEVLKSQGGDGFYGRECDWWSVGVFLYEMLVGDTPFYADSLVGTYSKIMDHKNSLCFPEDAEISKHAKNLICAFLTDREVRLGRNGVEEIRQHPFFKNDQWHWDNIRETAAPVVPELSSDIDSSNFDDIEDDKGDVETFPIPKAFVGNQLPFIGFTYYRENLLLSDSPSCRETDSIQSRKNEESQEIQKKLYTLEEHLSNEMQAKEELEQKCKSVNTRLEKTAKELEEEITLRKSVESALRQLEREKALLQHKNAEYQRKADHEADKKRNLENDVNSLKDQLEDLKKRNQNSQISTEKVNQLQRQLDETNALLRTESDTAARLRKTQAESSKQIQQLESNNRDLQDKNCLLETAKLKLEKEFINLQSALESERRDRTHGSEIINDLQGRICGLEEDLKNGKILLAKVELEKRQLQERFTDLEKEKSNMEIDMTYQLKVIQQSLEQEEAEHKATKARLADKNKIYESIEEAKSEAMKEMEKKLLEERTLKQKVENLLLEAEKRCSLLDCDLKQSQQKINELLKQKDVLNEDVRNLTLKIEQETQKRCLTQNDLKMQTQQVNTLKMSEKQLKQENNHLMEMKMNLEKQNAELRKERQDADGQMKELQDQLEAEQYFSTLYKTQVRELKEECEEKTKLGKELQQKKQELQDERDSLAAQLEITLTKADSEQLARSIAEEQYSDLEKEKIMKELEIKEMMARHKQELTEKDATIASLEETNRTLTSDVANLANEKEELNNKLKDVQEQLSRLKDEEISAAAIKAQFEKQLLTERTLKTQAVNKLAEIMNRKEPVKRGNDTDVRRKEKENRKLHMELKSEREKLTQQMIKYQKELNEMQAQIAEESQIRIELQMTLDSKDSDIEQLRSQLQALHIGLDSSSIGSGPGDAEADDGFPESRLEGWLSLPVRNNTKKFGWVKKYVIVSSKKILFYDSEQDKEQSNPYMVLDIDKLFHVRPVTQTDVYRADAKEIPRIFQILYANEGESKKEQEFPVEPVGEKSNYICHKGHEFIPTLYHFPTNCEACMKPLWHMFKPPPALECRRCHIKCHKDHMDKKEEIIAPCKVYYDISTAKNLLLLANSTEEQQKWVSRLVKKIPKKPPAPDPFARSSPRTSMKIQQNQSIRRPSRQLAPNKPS
Serine/threonine-protein kinase Nek7 (Homo sapiens), sequence (Q8TDX7 whole entry, looked up, the tested form may be a part): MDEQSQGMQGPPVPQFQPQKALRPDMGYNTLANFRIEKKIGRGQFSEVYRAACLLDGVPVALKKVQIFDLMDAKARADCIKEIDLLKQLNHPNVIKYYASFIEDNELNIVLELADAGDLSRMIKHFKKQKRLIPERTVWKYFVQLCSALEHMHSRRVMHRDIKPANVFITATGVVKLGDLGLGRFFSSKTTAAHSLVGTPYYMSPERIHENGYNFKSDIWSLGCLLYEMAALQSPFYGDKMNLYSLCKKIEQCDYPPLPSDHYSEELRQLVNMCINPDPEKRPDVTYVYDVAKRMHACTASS
Aurora kinase C (Homo sapiens), sequence (Q9UQB9 whole entry, the tested form may be a part): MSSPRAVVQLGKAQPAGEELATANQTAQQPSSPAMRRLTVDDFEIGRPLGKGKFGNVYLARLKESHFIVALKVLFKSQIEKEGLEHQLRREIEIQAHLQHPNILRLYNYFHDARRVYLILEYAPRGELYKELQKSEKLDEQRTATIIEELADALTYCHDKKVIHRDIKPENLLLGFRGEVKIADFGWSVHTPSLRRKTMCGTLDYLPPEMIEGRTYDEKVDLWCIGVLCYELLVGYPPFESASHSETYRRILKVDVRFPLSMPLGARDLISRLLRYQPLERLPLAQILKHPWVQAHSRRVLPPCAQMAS

In the case of `Cc1ccc(NC(=O)c2ccc(CN(CCN(C)C)C(=O)c3cccnc3)cc2)cc1Nc1nccc(-c2cccnc2)n1`, the Activity [1] is reported as 100%, the Activity [2] is reported as “Dose-dependent effect” and the Activity [3] is reported as 100%. For the same compound, the Activity [4] was 100%, the Activity [5] was 80% and the Activity [6] was “Active”. It also gave an Activity [7] of 97%, an Activity [8] of 100% and an Activity [9] of 88%. For the same compound, the Activity [10] was 82%, the Activity [11] was 100% and the Activity [12] was 100%. The Activity [13] was 75%, the Activity [14] was 83% and the Activity [15] was 100%. It also gave an Activity [16] of 83%, an Activity [17] of 79% and an Activity [18] of 96%. It also gave an Activity [19] of 100%.
